The target of one test is Histamine H3 receptor (Homo sapiens, UniProt Q9Y5N1). As to the kind of experiment: Displacement of [3H]UR-PI294 from human histamine H3 receptor stably expressed in baculovirus infected Sf9 cell membrane co-expressing G-alphai2 and G-beta1gamma2 incubated for 60 mins by scintillation counting analysis. Format: cell membranes. An outline of the steps:
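hH3R + Gαi2 + Gβ1γ2 expressed in Sf9 membranes. […] Mean ± SEM from N independent experiments in triplicate.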

The target in the next test is Histamine H2 receptor (Cavia porcellus, UniProt P47747). The experiment in a line: Agonist activity at histamine H2 receptor in spontaneous beating guinea pig right atrium assessed as increase in heart beat. Format: functional, tissue-based, Right cardiac atrium.
Histamine H2 receptor, sequence (P47747 whole entry): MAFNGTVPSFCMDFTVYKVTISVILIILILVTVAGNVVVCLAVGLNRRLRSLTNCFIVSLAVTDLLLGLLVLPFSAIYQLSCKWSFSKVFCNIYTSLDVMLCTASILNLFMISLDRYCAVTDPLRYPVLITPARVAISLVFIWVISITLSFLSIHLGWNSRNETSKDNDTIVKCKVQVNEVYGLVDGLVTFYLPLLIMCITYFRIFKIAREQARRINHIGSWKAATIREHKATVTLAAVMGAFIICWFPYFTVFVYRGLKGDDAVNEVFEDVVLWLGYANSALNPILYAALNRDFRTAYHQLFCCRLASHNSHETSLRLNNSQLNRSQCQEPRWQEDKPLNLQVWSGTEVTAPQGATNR
For test [1], the target named is T1, Muscarinic acetylcholine receptor M1 (Homo sapiens, UniProt P11229).
T1 sequence (P11229 whole entry): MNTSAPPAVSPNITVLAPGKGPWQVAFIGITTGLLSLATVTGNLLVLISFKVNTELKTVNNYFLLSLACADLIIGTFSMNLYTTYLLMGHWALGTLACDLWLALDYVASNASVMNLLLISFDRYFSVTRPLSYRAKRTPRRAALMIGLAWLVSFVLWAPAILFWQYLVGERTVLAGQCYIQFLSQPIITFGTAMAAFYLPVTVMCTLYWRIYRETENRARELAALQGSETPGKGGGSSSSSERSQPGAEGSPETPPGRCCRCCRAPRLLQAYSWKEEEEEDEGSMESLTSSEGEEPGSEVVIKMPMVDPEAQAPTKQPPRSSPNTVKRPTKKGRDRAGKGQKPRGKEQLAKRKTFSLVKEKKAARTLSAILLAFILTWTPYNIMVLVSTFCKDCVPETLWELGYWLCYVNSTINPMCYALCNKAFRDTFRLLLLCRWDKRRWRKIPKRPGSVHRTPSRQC
As to the kind of experiment: Displacement of [3H]N-methylscopolamine from human muscarinic acetylcholine M1 receptor stably expressed in CHO cells by radioligand competition binding based analysis. Format: cell-based. An outline of the steps:
(§1)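 Whole CHO cells stably expressing hM1–hM5, competed against [3H]N-methylscopolamine. Kd/applied concentrations in nM: M1 0.17/0.2, M2 0.10/0.2, M3 0.12/0.2, M4 0.052/0.1, M5 0.20/0.3.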
A general note: Displacement assays read how much labelled ligand stays bound in the presence of the test substance.

The target in test [2] is T2, Muscarinic acetylcholine receptor M4 (Homo sapiens, UniProt P08173).
T2 sequence (P08173 whole entry): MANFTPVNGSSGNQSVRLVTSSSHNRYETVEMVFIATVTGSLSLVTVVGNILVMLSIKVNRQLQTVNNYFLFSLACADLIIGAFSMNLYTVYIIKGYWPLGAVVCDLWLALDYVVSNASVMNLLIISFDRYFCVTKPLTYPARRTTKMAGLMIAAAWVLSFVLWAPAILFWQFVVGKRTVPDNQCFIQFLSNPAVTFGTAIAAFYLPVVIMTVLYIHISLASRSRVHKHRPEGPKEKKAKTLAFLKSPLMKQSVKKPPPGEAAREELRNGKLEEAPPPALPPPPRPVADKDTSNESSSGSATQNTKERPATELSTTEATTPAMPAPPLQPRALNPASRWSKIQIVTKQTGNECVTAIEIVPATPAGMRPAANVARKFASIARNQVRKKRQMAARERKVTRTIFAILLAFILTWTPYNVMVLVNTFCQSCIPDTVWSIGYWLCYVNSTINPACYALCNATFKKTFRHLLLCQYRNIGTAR
The experiment in a line: Displacement of [3H]N-methylscopolamine from human muscarinic acetylcholine M4 receptor stably expressed in CHO cells by radioligand competition binding based analysis. Format: cell-based. An outline of the steps:
as §1

Test [3] addresses T3, Alpha-1A adrenergic receptor (Homo sapiens, UniProt P35348).
T3 sequence (P35348 whole entry): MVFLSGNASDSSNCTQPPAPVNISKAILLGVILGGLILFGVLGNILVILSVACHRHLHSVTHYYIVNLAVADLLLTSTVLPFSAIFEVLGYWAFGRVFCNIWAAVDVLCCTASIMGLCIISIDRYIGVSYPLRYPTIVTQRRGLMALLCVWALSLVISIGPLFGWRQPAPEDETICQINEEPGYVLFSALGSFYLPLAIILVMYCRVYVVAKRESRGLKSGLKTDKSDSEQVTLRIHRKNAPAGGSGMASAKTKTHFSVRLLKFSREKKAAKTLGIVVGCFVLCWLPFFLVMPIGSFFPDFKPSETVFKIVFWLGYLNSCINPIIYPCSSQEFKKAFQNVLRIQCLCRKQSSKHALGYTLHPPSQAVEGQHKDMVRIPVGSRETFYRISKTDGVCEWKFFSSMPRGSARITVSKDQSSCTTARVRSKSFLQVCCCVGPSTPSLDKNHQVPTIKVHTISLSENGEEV
As to the kind of experiment: Displacement of [3H]prazosin from human alpha-1A adrenergic receptor stably expressed in HEK293T cell membrane incubated for 2 hrs by scintillation counting analysis. Format: cell membranes.

In test [4] the target is T4, Alpha-2A adrenergic receptor (Homo sapiens, UniProt P08913).
T4 sequence (P08913 whole entry): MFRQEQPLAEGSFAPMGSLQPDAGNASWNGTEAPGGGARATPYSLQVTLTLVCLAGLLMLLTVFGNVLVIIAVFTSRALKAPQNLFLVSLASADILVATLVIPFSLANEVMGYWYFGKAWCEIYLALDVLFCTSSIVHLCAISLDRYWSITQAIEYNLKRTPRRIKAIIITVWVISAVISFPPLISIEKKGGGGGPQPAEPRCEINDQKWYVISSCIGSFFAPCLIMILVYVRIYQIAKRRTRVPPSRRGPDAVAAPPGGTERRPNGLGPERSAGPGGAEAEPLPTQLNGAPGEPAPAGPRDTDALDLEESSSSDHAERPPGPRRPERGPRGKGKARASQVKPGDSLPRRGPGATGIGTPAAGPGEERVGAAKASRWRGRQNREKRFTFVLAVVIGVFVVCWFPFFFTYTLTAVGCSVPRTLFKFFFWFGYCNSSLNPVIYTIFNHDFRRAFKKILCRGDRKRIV
As to the kind of experiment: Displacement of [3H]RX821002 from human alpha-2A adrenergic receptor […] in HEK293T cell membrane incubated for 2 hrs by scintillation counting analysis. Format: cell membranes. An outline of the steps: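 Transiently transfected HEK293T membranes in 50 mM Tris, pH 7.4. α2A: 10 μg/well, 0.5 nM [3H]RX821002, nonspecific with 10 μM RX821002. μOR: 6 μg/well, 0.3 nM [3H]diprenorphine, nonspecific with 10 μM naloxone. Ki from IC50 by Cheng–Prusoff.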

The next test concerns the target Histamine H1 receptor (Homo sapiens, UniProt P35367).
A further test concerns the target Histamine H4 receptor (Homo sapiens, UniProt Q9H3N8).

The source of these data is ChEMBL document CHEMBL5149991 (J Med Chem, 2021).

Usually Ki stands for a measure of affinity in units of concentration, obtained from inhibition or displacement. A lower Ki goes with tighter binding. For orientation: EC50 means the concentration at which the effect is half-maximal. Usually Kd stands for the free concentration of one partner at which half of the binding sites on the other are occupied at equilibrium, for simple one-to-one binding. High values mean a looser complex, low ones a tighter complex. The term pKi denotes −log10 of the Ki, conventionally taken in molar units.

Histamine H4 receptor, sequence (Q9H3N8 whole entry): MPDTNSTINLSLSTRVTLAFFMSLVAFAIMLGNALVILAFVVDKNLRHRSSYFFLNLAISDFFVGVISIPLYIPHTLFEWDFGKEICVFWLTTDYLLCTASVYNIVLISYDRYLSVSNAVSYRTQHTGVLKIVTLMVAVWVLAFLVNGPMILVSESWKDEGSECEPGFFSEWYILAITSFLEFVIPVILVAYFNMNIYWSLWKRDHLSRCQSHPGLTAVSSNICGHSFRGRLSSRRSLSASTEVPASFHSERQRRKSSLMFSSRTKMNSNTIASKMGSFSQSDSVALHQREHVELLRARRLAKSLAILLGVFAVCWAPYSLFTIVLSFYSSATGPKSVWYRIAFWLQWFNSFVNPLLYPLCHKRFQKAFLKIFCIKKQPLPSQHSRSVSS
Histamine H3 receptor, sequence (Q9Y5N1 whole entry): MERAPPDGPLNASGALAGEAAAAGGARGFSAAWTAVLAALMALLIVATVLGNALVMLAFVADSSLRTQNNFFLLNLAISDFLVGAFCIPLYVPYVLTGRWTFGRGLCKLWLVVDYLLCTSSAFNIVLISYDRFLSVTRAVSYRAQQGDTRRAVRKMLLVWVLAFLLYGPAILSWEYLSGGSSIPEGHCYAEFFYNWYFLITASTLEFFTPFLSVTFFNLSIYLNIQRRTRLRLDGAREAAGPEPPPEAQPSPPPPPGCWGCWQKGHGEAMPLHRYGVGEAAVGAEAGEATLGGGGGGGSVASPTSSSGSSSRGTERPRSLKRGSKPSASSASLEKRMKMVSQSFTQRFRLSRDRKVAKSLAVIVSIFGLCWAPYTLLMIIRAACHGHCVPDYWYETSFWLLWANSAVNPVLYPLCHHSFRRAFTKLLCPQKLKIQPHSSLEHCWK
Histamine H1 receptor, sequence (P35367 whole entry): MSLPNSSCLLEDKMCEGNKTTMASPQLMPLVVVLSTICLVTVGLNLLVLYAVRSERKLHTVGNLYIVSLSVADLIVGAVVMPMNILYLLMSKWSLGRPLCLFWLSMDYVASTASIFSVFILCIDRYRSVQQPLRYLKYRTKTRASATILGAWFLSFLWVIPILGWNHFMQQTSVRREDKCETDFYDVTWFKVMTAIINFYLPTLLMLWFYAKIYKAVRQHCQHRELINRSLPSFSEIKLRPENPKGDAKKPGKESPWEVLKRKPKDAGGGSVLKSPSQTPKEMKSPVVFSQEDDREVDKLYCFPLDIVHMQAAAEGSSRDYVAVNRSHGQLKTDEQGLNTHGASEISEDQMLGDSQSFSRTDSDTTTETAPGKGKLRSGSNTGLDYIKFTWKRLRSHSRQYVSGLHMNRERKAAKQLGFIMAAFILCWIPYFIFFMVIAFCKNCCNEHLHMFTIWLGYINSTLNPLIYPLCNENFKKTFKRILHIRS

For `C[C@@H](NC(=O)/N=C(\N)NCCCc1ncn[nH]1)c1ccccc1`, the Ki is more than 10000 nM at Histamine H3 receptor, 7940 nM at Histamine H1 receptor and more than 10000 nM at Histamine H4 receptor. Moreover, at Histamine H2 receptor, the EC50 was 38 nM. The dissociation constant Kd amounted to 0.17 nM in test [1]; 0.052 nM in test [2]; 0.25 nM in test [3]; 0.6 nM in test [4]; 4.5 nM at Histamine H1 receptor; 16 nM on Histamine H4 receptor. The pKi in test [1] is less than 5; in test [2] it was more than 5; in test [3], 5.72; in test [4], 6.07.

With `CCCCCNC(=O)/N=C(\N)NCCCc1nnc(N)s1.O=C(O)C(F)(F)F.O=C(O)C(F)(F)F`, the Ki is more than 10000 nM on Histamine H3 receptor, 6460 nM on Histamine H1 receptor and more than 10000 nM on Histamine H4 receptor. Moreover, the EC50 at Histamine H2 receptor was 5.62 nM. Besides, the equilibrium dissociation constant (Kd) turned out to be 0.17 nM in test [1]; 0.052 nM in test [2]; 0.25 nM in test [3]; 0.6 nM in test [4]; 4.5 nM on Histamine H1 receptor; 16 nM on Histamine H4 receptor. The pKi in test [1] was less than 5; in test [2] it was less than 5; in test [3], 5.45; in test [4], 5.31.

For `N/C(=N\C(=O)NCc1ccccc1)NCCCc1nnc(N)s1`, the Ki is more than 10000 nM at Histamine H3 receptor, 5370 nM on Histamine H1 receptor and more than 10000 nM at Histamine H4 receptor. Also, at Histamine H2 receptor, the EC50 is 1.32 nM. The dissociation constant (Kd) was found to be 0.17 nM in test [1]; 0.052 nM in test [2]; 0.25 nM in test [3]; 0.6 nM in test [4]; 4.5 nM at Histamine H1 receptor; 16 nM on Histamine H4 receptor. In addition, the pKi was less than 5 in test [1], more than 5.5 in test [2], 6.07 in test [3] and 5.9 in test [4].

With `CCCCCNC(=O)/N=C(\N)NCCCc1sc(N)nc1C`, the Kd in test [1] is 0.17 nM; in test [2], 0.052 nM; in test [3], 0.25 nM; in test [4] it was 0.6 nM. The negative logarithm of the Ki (pKi) in test [1] is less than 5; in test [2], less than 5; in test [3] it was 5.69; in test [4], 6.05.
